This note sets out measurements from ChEMBL document CHEMBL3856209, “Novel pyrazolopyridine derivatives as potential angiogenesis inhibitors: Synthesis, biological evaluation and transcriptome-based mechanistic analysis” (Eur J Med Chem, 2016).

SMILES strings stand for the structures. Activity calls are given as the source filed them. The rule behind the calls is not given here.

Data set [1] deals with HUVEC. Put plainly: Effect on DLGAP5 gene expression in serum-starved HUVEC after 6 hrs by microarray analysis relative to control. It is filed as functional, Homo sapiens. In short, it runs like this:
(§1)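 Confluent, serum-starved HUVEC (pooled from 3–5 donors, passage ≤4) treated with 2 μM compound or vehicle with 2.5% FBS for 6 h or 24 h. Total RNA hybridized to Illumina Human-HT12 arrays. Data were background-corrected, vst-transformed and rsn-normalized. Hits called by moderated paired t-test versus DMSO-treated cells, p < 0.05 and log2 fold change >|0.5|.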

The subject of data set [2] is HUVEC. Put plainly: Effect on GNG12 gene expression in serum-starved HUVEC after 6 hrs by microarray analysis relative to control. It is filed as functional, Homo sapiens. In short, it runs like this:
as §1

Data set [3] has as its system HUVEC. Put plainly: Effect on KIF22 gene expression in serum-starved HUVEC after 6 hrs by microarray analysis relative to control. In kind it is functional, Homo sapiens. In short, it runs like this: (§2)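 Serum-starved confluent HUVEC (pooled from 3–5 donors, passage ≤4) were treated with 2 μM compound or vehicle in 2.5% FBS for 6 h or 24 h, and total RNA was isolated. Hybridization was on Illumina Human-HT12. Data were processed with bgAdjust, vst and rsn normalization. Changes versus DMSO were called by moderated paired t-test at p < 0.05 and |log2 fold change| > 0.5.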

For data set [4], the system named is HUVEC. Put plainly: Effect on DLC1 gene expression in serum-starved HUVEC after 6 hrs by microarray analysis relative to control. In kind it is functional, Homo sapiens. In short, it runs like this:
as §1

For data set [5], the system named is HUVEC. Briefly: Effect on DLGAP5 gene expression in serum-starved HUVEC after 24 hrs by microarray analysis relative to control. It is filed as functional, Homo sapiens. In short, it runs like this: as §1
For data set [6], the system named is HUVEC. Briefly: Inhibition of VEGF-165-induced HUVEC chemotactic migration at 0.2 to 2 uM after 6 hrs by transwell assay. The conditions noted are these: Homo sapiens. It is filed as functional, cell-based. In short, it runs like this:
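Serum-starved HUVEC were pre-treated overnight with compound or vehicle in 5% FBS medium. Cells were then seeded at 6×10^4 per upper Transwell chamber (8 µm pores) and migrated for 6 h toward VEGF-165 (50 ng/mL) or starvation medium. Migrated cells were ethanol-fixed, stained with H&E and counted in five fields per well. Results are % of control from at least two independent experiments.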

In the next data set the test system is Mus musculus. Put plainly: Toxicity in C57BL/6 mouse allografted with mouse LLC cells at 0.05 to 0.2 mg/kg, ip administered thrice a week for 2 weeks starting 24 hrs before tumor implantation by clinical test. It is filed as organism-based. Conditions: in vivo. In short, it runs like this: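 Male C57BL/6 mice, 6–8 weeks old, in groups of 5–6, received 5×10^5 LLC cells sc in the right flank. Compound (0.05–0.2 mg/kg) or DMSO vehicle was given ip thrice weekly for 2 weeks, starting 24 h before implantation. Mice were weighed and examined clinically every other day. At end-point, kidney, lung, spleen, liver and heart sections were H&E-stained and examined microscopically.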

Data set [7] relates to HUVEC. Briefly: Inhibition of total protein tyrosine kinase activity in serum-starved HUVEC at 1 to 4 uM after 2 hrs. It is filed as cell-based. Conditions: Homo sapiens.
The subject of data set [8] is HUVEC. Briefly: Effect on RNA28S5 gene expression in serum-starved HUVEC after 24 hrs by microarray analysis relative to control. In kind it is functional, Homo sapiens. In short, it runs like this:
as §2

For data set [9], the system named is HUVEC. Put plainly: Effect on DLC1 gene expression in serum-starved HUVEC after 24 hrs by microarray analysis relative to control. It is filed as functional, Homo sapiens. A digest of the protocol:
as §1

Data set [10] deals with HUVEC. Put plainly: Effect on MSMP gene expression in serum-starved HUVEC after 24 hrs by microarray analysis relative to control. It is filed as functional, Homo sapiens. In short, it runs like this: as §2
Data set [11] relates to HUVEC. Briefly: Effect on MSMP gene expression in serum-starved HUVEC after 6 hrs by microarray analysis relative to control. In kind it is functional, Homo sapiens. In short, it runs like this:
as §2

Data set [12] deals with HUVEC. Put plainly: Effect on PTTG3P gene expression in serum-starved HUVEC after 6 hrs by microarray analysis relative to control. In kind it is functional, Homo sapiens. A digest of the protocol: (§3)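 Confluent serum-starved HUVEC (primary, pooled from 3–5 donors, passage ≤4) treated with 2 μM compound or DMSO vehicle in 2.5% FBS for 6 h or 24 h. Total RNA hybridized to Illumina Human-HT12 arrays, background-corrected, vst-transformed and rsn-normalized. Differential expression versus DMSO by moderated paired t-test (p < 0.05, |log2 fold change| > 0.5).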

The subject of data set [13] is HUVEC. Briefly: Effect on RNVU1-18 gene expression in serum-starved HUVEC after 6 hrs by microarray analysis relative to control. It is filed as functional, Homo sapiens. In short, it runs like this:
as §2

The subject of data set [14] is HUVEC. Put plainly: Effect on CDC20 gene expression in serum-starved HUVEC after 24 hrs by microarray analysis relative to control. In kind it is functional, Homo sapiens. A digest of the protocol:
(§4)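 Serum-starved confluent HUVEC treated with 2 μM compound or DMSO in 2.5% FBS for 6 h or 24 h; RNA hybridized to Illumina Human-HT12 arrays. Data background-corrected, vst-transformed and rsn-normalized. Differential probes called by moderated paired t-test (limma) at p < 0.05 and log2 fold change >|0.5| vs DMSO.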

For data set [15], the system named is HUVEC. Briefly: Effect on PTTG1 gene expression in serum-starved HUVEC after 6 hrs by microarray analysis relative to control. In kind it is functional, Homo sapiens. A digest of the protocol: as §2
Data set [16] has as its system HUVEC. Put plainly: Effect on UBE2C gene expression in serum-starved HUVEC after 6 hrs by microarray analysis relative to control. It is filed as functional, Homo sapiens. In short, it runs like this: as §3
The test system of data set [17] is HUVEC (Homo sapiens). Briefly: Antiproliferative activity against human HUVEC cells assessed as decrease in VEGF-165-induced cell growth at 0.5 to 2 uM after 24 to 48 hrs by CyQUANT cell proliferation assay.
The test system of data set [18] is HUVEC. Briefly: Effect on RNVU1-18 gene expression in serum-starved HUVEC after 24 hrs by microarray analysis relative to control. In kind it is functional, Homo sapiens. A digest of the protocol:
as §3

The subject of data set [19] is HUVEC. Briefly: Effect on RNVU1-7 gene expression in serum-starved HUVEC after 6 hrs by microarray analysis relative to control. In kind it is functional, Homo sapiens. A digest of the protocol: as §3
For data set [20], the system named is HUVEC (Homo sapiens). Put plainly: Antiproliferative activity against human HUVEC cells assessed as decrease in VEGF-165-induced cell growth at 0.5 to 2 uM after 24 to 48 hrs by MTT assay.
Data set [21] relates to HUVEC. Briefly: Effect on PTTG1 gene expression in serum-starved HUVEC after 24 hrs by microarray analysis relative to control. It is filed as functional, Homo sapiens. In short, it runs like this: as §3
Data set [22] concerns HUVEC. Put plainly: Effect on BIRC5 gene expression in serum-starved HUVEC after 24 hrs by microarray analysis relative to control. It is filed as functional, Homo sapiens. A digest of the protocol:
as §4

The subject of data set [23] is HUVEC. Put plainly: Effect on RNVU1-7 gene expression in serum-starved HUVEC after 24 hrs by microarray analysis relative to control. It is filed as functional, Homo sapiens. In short, it runs like this: as §3
In data set [24] the test system is HUVEC. Briefly: Effect on SPC24 gene expression in serum-starved HUVEC after 24 hrs by microarray analysis relative to control. In kind it is functional, Homo sapiens. A digest of the protocol:
as §3

Data set [25] relates to HUVEC. Briefly: Effect on PTTG3P gene expression in serum-starved HUVEC after 24 hrs by microarray analysis relative to control. In kind it is functional, Homo sapiens. A digest of the protocol:
as §2

In data set [26] the test system is HUVEC. Briefly: Effect on CCNB2 gene expression in serum-starved HUVEC after 24 hrs by microarray analysis relative to control. It is filed as functional, Homo sapiens. A digest of the protocol:
as §4

The subject of data set [27] is HUVEC. Put plainly: Effect on SPC24 gene expression in serum-starved HUVEC after 6 hrs by microarray analysis relative to control. It is filed as functional, Homo sapiens. A digest of the protocol:
as §3

In data set [28] the test system is HUVEC. Briefly: Effect on ERAP2 gene expression in serum-starved HUVEC after 6 hrs by microarray analysis relative to control. In kind it is functional, Homo sapiens. In short, it runs like this:
as §1

The subject of data set [29] is HUVEC. Put plainly: Effect on CALD1 gene expression in serum-starved HUVEC after 6 hrs by microarray analysis relative to control. It is filed as functional, Homo sapiens. In short, it runs like this: as §4
For data set [30], the system named is HUVEC. Briefly: Effect on CCNB2 gene expression in serum-starved HUVEC after 6 hrs by microarray analysis relative to control. In kind it is functional, Homo sapiens. A digest of the protocol:
as §4

For data set [31], the system named is HUVEC. Put plainly: Effect on UBE2C gene expression in serum-starved HUVEC after 24 hrs by microarray analysis relative to control. In kind it is functional, Homo sapiens. A digest of the protocol: as §3
In data set [32] the test system is HUVEC. Put plainly: Effect on CENPA gene expression in serum-starved HUVEC after 24 hrs by microarray analysis relative to control. It is filed as functional, Homo sapiens. In short, it runs like this: as §4

Turning to `COc1ccc(Cn2nc(-c3ccccc3)c3cc(Nc4ccc(N5CCN(C)CC5)cc4)nc(N4CCNCC4)c32)cc1`, the log2FC is 0.2579 in the data set with HUVEC [1]; 0.6358 in the data set on HUVEC [2]; -0.0345 in the data set with HUVEC [3]; 0.3681 in the data set on HUVEC [4]; -0.516 in the data set with HUVEC [5]; 0.4902 in the data set on HUVEC [8]. Also, the figures for the log2FC in the data set on HUVEC [9], in the data set with HUVEC [10] and in the data set with HUVEC [11] were 0.5215, -0.652 and -0.0154, respectively. In addition, the inhibition result with HUVEC [6] and with HUVEC [7] was “Active” each time. Further, in the data set on Mus musculus, the Activity entry was “Non-Toxic”.
As for `COc1ccc(Cn2nc(-c3ccccc3)c3cc(Nc4ccc(N5CCN(C)CC5)cc4)nc(N4CCN(C)CC4)c32)cc1`, the log2FC is given as -0.2702 in the data set with HUVEC [12]; -0.6156 in the data set with HUVEC [13]; -0.9562 with HUVEC [14]; -0.1804 with HUVEC [15]; -0.2671 in the data set on HUVEC [16]; -0.8206 with HUVEC [5]. In addition, the log2FC in the data set on HUVEC [18] is -0.0118; with HUVEC [19], -0.536; with HUVEC [21], -0.8594; in the data set with HUVEC [22], -0.6896; with HUVEC [23], 0.1142; with HUVEC [24] it was -0.7666. The log2FC in the data set on HUVEC [25] was -0.5177; in the data set on HUVEC [26] it was -0.7404; with HUVEC [27], -0.1032; in the data set with HUVEC [30], -0.1003; in the data set with HUVEC [31], -0.9349; in the data set with HUVEC [32], -0.6147. The “fold change (FC)” value was 0.1107 in the data set with HUVEC [1], -0.1033 in the data set with HUVEC [3], 0.5068 in the data set on HUVEC [28] and 0.5101 with HUVEC [29]. In addition, the outcome in the data set on HUVEC (Homo sapiens) [17] and with HUVEC (Homo sapiens) [20] was Active. In addition, the inhibition entry in the data set on HUVEC [6] and with HUVEC [7] was “Active” throughout. Further, the Activity entry in the data set on Mus musculus is “Non-Toxic”.
As for `COc1ccc(Cn2nc(-c3ccccc3)c3cc(Cl)nc(N4CCNCC4)c32)cc1`, the log2FC was -0.1207 in the data set on HUVEC [12]; -0.6107 with HUVEC [13]; -0.6535 with HUVEC [14]; -0.1057 with HUVEC [15]; 0.5758 in the data set on HUVEC [4]; -0.1374 with HUVEC [16]. Moreover, the log2FC is given as -0.1577 in the data set with HUVEC [18]; -0.5056 in the data set with HUVEC [19]; -0.6261 in the data set with HUVEC [21]; -0.6034 in the data set with HUVEC [22]; -0.1037 in the data set on HUVEC [23]; -0.732 in the data set with HUVEC [24]. Also, the log2FC with HUVEC [25] is recorded as -0.5735; in the data set on HUVEC [26] it was -0.5884; with HUVEC [27], 0.1186; in the data set with HUVEC [30], -0.1297; in the data set with HUVEC [31], -0.5278; in the data set with HUVEC [8], 0.141. In addition, the log2FC with HUVEC [9] was -0.0926; with HUVEC [10], -0.6932; with HUVEC [11], -0.0237; in the data set on HUVEC [32], -0.5592. Moreover, the figures for the “fold change (FC)” value in the data set on HUVEC [2], with HUVEC [28] and in the data set on HUVEC [29] were 0.5853, 0.5171 and 0.5218, respectively. The result in the data set on HUVEC (Homo sapiens) [17] and in the data set on HUVEC (Homo sapiens) [20] was Active. Moreover, the inhibition result in the data set with HUVEC [6] and in the data set on HUVEC [7] was “Active” in each case. Further, in the data set on Mus musculus, the Activity entry is recorded as “Non-Toxic”.
